# In ChEMBL document CHEMBL4513216, “Probing the Open Global Health Chemical Diversity Library for Multistage-Active Starting Points for Next-Generation Antimalarials” (ACS Infect Dis, 2020):
# Assay: Toxicity liver stage against HepG2, at 10uM
# Type: cell-based
# Set-up: test concentration 10 uM, cell line HepG2-A16-CD81EGFP
# Details: human, HepG2-A16-CD81EGFP cells; read-out: INHIBITION
# Procedure, shortened: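 Uninfected HepG2-A16-CD81EGFP cells, 3 × 10^3 per well, 1536-well, plated on prespotted compound at 10 μM final, parasite-free screening media added to match infected plates; puromycin 10 μM positive, DMSO 0.5% negative; run in parallel with 48 h PbLuc assay at 37 °C, 5% CO2; viability by CellTiter-Glo luminescence, normalized to controls.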
row,Compound,cytotoxicity at 10 µM
1,CC(C)COCCC(=O)Nc1c(-c2ccc(F)cc2)ncn1C,-1.18%
2,O=C(Cn1ncc2c(c1=O)CCCCC2)Nc1cccc2[nH]ccc12,0.417%
3,CCN1CC[C@@]2(C(=O)N3CCCC3)CCN(S(C)(=O)=O)CC[C@@H]12,-0.537%
4,CNC(=O)CN1CCCC12CCN(Cc1c[nH]cn1)CC2,0.312%
5,COCCN(C(=O)c1cc(-c2ccc(C)s2)[nH]n1)C1CC1,11.6%
6,COc1cccc(NC(=O)N(CCO)Cc2ccsc2)c1,-9.87%
7,Nc1nc(CN2CCOC(Cn3cccn3)C2)nc2ccccc12 (centres undefined),-20.4%
8,O=C(c1ccccn1)N1CCC(S(=O)(=O)c2ccccc2)C1 (centres undefined),3.26%
9,CC1(C)CN(C(=O)CC2CCS(=O)(=O)CC2)C[C@]1(C)O,5.91%
10,CCCOc1ccc2ccccc2c1CN1CC[C@@]2(O)CCNC[C@H]2C1,-148%
11,CCN1CCN(c2ccc(NC(=O)CC(C)C)c(C)c2)CC1,-8.87%
12,N#Cc1cccc(CN2C[C@H](OCC3CCOCC3)[C@H]3COC[C@H]32)c1,-0.82%
13,CC(C)N1CCC(CC(=O)NCC2OCCc3ccccc32)CC1 (centres undefined),-4.65%
14,CN(C)C(=O)CNC(=O)c1ccc2c(-c3nccs3)noc2c1,7.19%
15,O=C1CCC2(CCN(c3cccc(C(F)(F)F)n3)CC2)CN1CCO,-18.2%
16,CC1CN(C)CCN1C(=O)Nc1nc(-c2cccn2C)cs1 (centres undefined),-2.38%
17,Cc1ccn2ncc(C(=O)N3CCCC(c4noc(C)n4)C3)c2n1 (centres undefined),-7.29%
18,O=C1CN(S(=O)(=O)c2ccc(F)cc2)CC(O)CN1CC1CC1 (centres undefined),0.227%
19,Cc1cc(S(=O)(=O)NCC2CNCCOC2)c(C)cc1Cl (centres undefined),-0.708%
20,CCC(C)(CNC(=O)Nc1nncs1)N1CCOCC1 (centres undefined),-7.98%
21,CCNc1c(NC(=O)C2CC2)c(=O)oc2ccccc12,-5.99%
22,O=C(COc1cccc2c1CCC2=O)NCCOc1ccccc1,10.5%

row,Compound,cytotoxicity at 10 µM
1,CS(=O)(=O)NCCNC(=O)NC1(c2ccc(Cl)cc2)CCC1,-2.48%
2,CC(C)(C#N)C(=O)Nc1nccn1Cc1ccc(Br)cc1,-47.5%
3,O=C(C[C@@H]1COC[C@H]2CN(C(=O)c3ccccn3)C[C@@H]12)N1CCCC1,-104%
4,O=S(=O)(C1CC1)N1CCc2ncnc(N3CCOCC3)c2CC1,-109%
5,CSc1ccccc1C(=O)C1CCCN(Cc2cc(C(C)C)[nH]n2)C1 (centres undefined),-4.01%
6,CC[C@@]1(O)CCN(C(=O)c2ccsc2)C[C@H]1O,-9.35%
7,Cc1cnn(CC2CCCN2C(=O)c2ccc3[nH]c(=O)[nH]c3c2)c1 (centres undefined),-3.98%
8,Cc1nn(Cc2ccccc2)c(C)c1CNC1CCc2ncnn2C1 (centres undefined),-1.04%
9,COc1c(C2CCCN2CC(=O)N(C)Cc2ccco2)c(C)nn1C (centres undefined),-3.13%
10,CN(C)C(=O)CN1C[C@H]2CC[C@@H](C1)N(C(=O)CCCn1cncn1)C2,0.612%
11,COCCN(C)C[C@@H]1CN(C(=O)C(C)(C)c2ccccc2)C[C@@H]1CO,16.7%
12,O=C(NCCCN1CCOCC1)c1ccc(Cl)cc1Cl,-3.64%
13,CCc1nc2n(n1)CC(NCC1=Cc3ccc(OC)cc3OC1)CC2 (centres undefined),4.02%
14,Cc1nsc(NC(=O)N2CCCCC2CCO)n1 (centres undefined),-45.7%
15,CCN(CC1CCOC1)C(=O)NCc1nnc2n1CCC2 (centres undefined),13.6%
16,Cc1c(C(=O)NCC(C)C)nnn1-c1cccc2c1CCN(C(C)C)C2,-12.3%
17,CC1(C)OCC2(CO1)CN(S(=O)(=O)c1ccc(Br)s1)C2,-7.31%
18,CN(Cc1ccco1)C1CCC12CCN(C(=O)C1CCOCC1)CC2 (centres undefined),-2.92%
19,CNS(=O)(=O)CCCN1CCCC1c1noc(C2CC2)n1 (centres undefined),-16.5%
20,CC(C)c1cc(C(=O)N2CCN(Cc3ccco3)CC2)n[nH]1,2.18%
21,CC(O)CN1CCN(C(=O)c2ccc(Cn3cccc3)cc2)CC1 (centres undefined),-5.75%
22,Cc1ccc2c(C)c(C(=O)NCc3csc(N)n3)oc2c1,-2.83%
